The values below come from the array DNA melting data of Ke et al. (doi:10.1101/2024.01.08.574731).

A short description of data set [1]: folding enthalpy; higher = less favourable; fluorescence melt of hairpins on a sequencing array, two-state fit. Conditions: sodium 0.088 M. In outline: (§1)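 Bootstrapped two-state fits yielded melting temperature and folding enthalpy for library hairpins. Cy3 fluorescence, with annealed Cy3 and quencher oligos, was imaged on a sequenced MiSeq flow cell in 50 mM Na-HEPES pH 8.0, 25 mM NaCl in 2.5 °C steps up to 60 °C, and normalised to pre-quench Cy3 and to control constructs. Four replicates were combined by inverse variance, and fitted temperatures were raised by 9.35 °C to match UV melts.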

Data set [2] can be described thus: melting temperature; fluorescence melt of hairpins on a sequencing array, two-state fit, raised by 9.35 °C to match UV melts. As to conditions: sodium 0.088 M. Put shortly: as §1

As for GGTACAGAAATGTACC ((((((....)))))), in data set [1], the folding enthalpy was -38 kcal/mol. Besides, in data set [2], the Tm was determined as 53 °C.
The matching figures for GGTACAGCGAAAGCTACC (((..(((....)))))): -16.4 kcal/mol and 38.1 °C.
As for GGTACAGGAAACTGCACC (((.(((....))).))), the folding enthalpy in data set [1] is -32.5 kcal/mol. The Tm in data set [2] stood at 44.2 °C.
Turning to GGTACCCCGAAAGGGACC (((..(((....)))))), in data set [1], the folding enthalpy is -19.8 kcal/mol. In addition, the Tm in data set [2] was determined as 46.7 °C.
In the case of GGTACCGAAAGGTCACC ((((((....))).))), the folding enthalpy in data set [1] is -17.7 kcal/mol. The Tm in data set [2] came out at 46.8 °C.
As for GGTACCGAAAGGTCCACC ((((((....)))..))), the folding enthalpy in data set [1] was -13.3 kcal/mol. The Tm in data set [2] turned out to be 41.3 °C.
On to GGTACCGAAAGGTCGACC ((((((....)))..))), for which, in data set [1], the folding enthalpy is -13.6 kcal/mol. Also, the Tm in data set [2] came to 36.5 °C.
The matching figures for GGTACCGAAAGGTCTACC ((((((....)))..))): -15 kcal/mol and 33.9 °C.
The like results for GGTACCGAAAGGTGACC ((((((....))).))) were, in that order, -21.5 kcal/mol and 48.4 °C.
With GGTACCGAAAGGTGGACC ((((((....)))..))), the folding enthalpy in data set [1] was -17 kcal/mol. In data set [2], the Tm was found to be 37.8 °C.
As to GGTACCGGAAACGGTACC (((((((....))))))), the folding enthalpy in data set [1] is -30.5 kcal/mol. For the same sequence, the Tm in data set [2] is 69 °C.
Take GGTACGCCGAAAGGCACC (((..(((....)))))): the folding enthalpy in data set [1] was -8.21 kcal/mol. In data set [2], the Tm is 32 °C.
On to GGTACGCGAAAGCGCACC (((.(((....))).))), for which, in data set [1], the folding enthalpy is -28.6 kcal/mol. Moreover, in data set [2], the Tm amounted to 57.6 °C.
As for GGTACGGAAACGTACC ((((((....)))))), the folding enthalpy in data set [1] was -37.8 kcal/mol. Besides, in data set [2], the Tm came out at 65.8 °C.
The like results for GGTACGTCGAAAGACACC (((..(((....)))))) were, in that order, -9.89 kcal/mol and 33.3 °C.
As to GGTACTCCGAAAGGAACC (((..(((....)))))), in data set [1], the folding enthalpy is -9.52 kcal/mol. Moreover, the Tm in data set [2] came to 25.4 °C.
The matching figures for GGTACTGCGAAAGCAACC (((..(((....)))))): -9.7 kcal/mol and 28.8 °C.
The like results for GGTACTGGAAACAGTACC (((((((....))))))) were, in that order, -50.7 kcal/mol and 61.5 °C.
In the case of GGTACTGGAAACAGTGTC (..((((....))))..), the folding enthalpy in data set [1] is -13.9 kcal/mol. The Tm in data set [2] came to 28.9 °C.
The like results for GGTAGACCGAAAGGTACC (((..(((....)))))) were, in that order, -19.8 kcal/mol and 38 °C.
The matching figures for GGTAGACGAAAGTCCACC (((.(((....))).))): -23.8 kcal/mol and 46.3 °C.
The matching figures for GGTAGAGAAATCTACC ((((((....)))))): -25.2 kcal/mol and 49.2 °C.
For GGTAGAGCGAAAGCTACC (((..(((....)))))), the folding enthalpy in data set [1] is -17.3 kcal/mol. Also, the Tm in data set [2] is 45.5 °C.
Regarding GGTAGCACGAAAGTGACC (((..(((....)))))), the folding enthalpy in data set [1] was -13.9 kcal/mol. Besides, the Tm in data set [2] came to 32.2 °C.
The like results for GGTAGCCGAAAGGCAACC (((.(((....))).))) were, in that order, -23.8 kcal/mol and 57.9 °C.
Take GGTAGCGAAAGCTATACC ((((((....)))..))): the folding enthalpy in data set [1] was -15.5 kcal/mol. For the same sequence, the Tm in data set [2] came out at 44 °C.
Turning to GGTAGCGAAAGCTCCACC ((((((....)))..))), the folding enthalpy in data set [1] was -13.2 kcal/mol. Also, in data set [2], the Tm was found to be 38.8 °C.
The like results for GGTAGCGAAAGCTGAACC ((((((....)))..))) were, in that order, -17.6 kcal/mol and 38.2 °C.
The matching figures for GGTAGCGAAAGCTTACC ((((((....))).))): -20.9 kcal/mol and 51.6 °C.
The matching figures for GGTAGCGGAAACACTACC (((((.(....).))))): -30.9 kcal/mol and 44.8 °C.
Consider GGTAGCGGAAACGCCACC (((.(((....))).))), for which, in data set [1], the folding enthalpy was -24.8 kcal/mol. For the same sequence, the Tm in data set [2] was 48.3 °C.
For the sequence GGTAGCGGAAACGCTATC (.(((((....))))).), the folding enthalpy in data set [1] is -29.2 kcal/mol. For the same sequence, the Tm in data set [2] was 51.8 °C.
For GGTAGCGGAAACGTTACC ((((.((....)).)))), the folding enthalpy in data set [1] was -32.4 kcal/mol. Also, in data set [2], the Tm amounted to 50.4 °C.
In the case of GGTAGGCCGAAAGGCACC (((..(((....)))))), the folding enthalpy in data set [1] was -12 kcal/mol. Also, the Tm in data set [2] is 41.9 °C.
In the case of GGTAGGGGAAACCCCACC (((.(((....))).))), the folding enthalpy in data set [1] is -23.7 kcal/mol. Besides, the Tm in data set [2] is 46.2 °C.
The matching figures for GGTAGGGGAAACCTTACC ((((.((....)).)))): -30.5 kcal/mol and 44.1 °C.
The like results for GGTAGGGGAAACTCTACC (((((.(....).))))) were, in that order, -37.4 kcal/mol and 46 °C.
The like results for GGTAGTGAAAACTACC ((((((....)))))) were, in that order, -33.4 kcal/mol and 58.5 °C.
In the case of GGTAGTGGAAACACCACC (((.(((....))).))), the folding enthalpy in data set [1] was -20.8 kcal/mol. In addition, the Tm in data set [2] was 40 °C.
On to GGTAGTGGAAACGTTACC ((((..(....)..)))), for which the folding enthalpy in data set [1] was -17.1 kcal/mol. Further, in data set [2], the Tm was 34.5 °C.
With GGTATACGAAAGTAAACC (((.(((....))).))), in data set [1], the folding enthalpy is -28.4 kcal/mol. Moreover, in data set [2], the Tm is 43.6 °C.
The matching figures for GGTATCACGAAAGTGACC (((..(((....)))))): -9.93 kcal/mol and 30 °C.
The matching figures for GGTATCCCGAAAGGGACC (((..(((....)))))): -9.73 kcal/mol and 34.8 °C.
The matching figures for GGTATCCGAAAGGACACC (((.(((....))).))): -25.2 kcal/mol and 47.5 °C.
As for GGTATCGAAAGATCACC ((((((....))).))), in data set [1], the folding enthalpy is -21.9 kcal/mol. The Tm in data set [2] amounted to 35 °C.
The like results for GGTATCGCGAAAGCGACC (((..(((....)))))) were, in that order, -9.09 kcal/mol and 31.7 °C.
The like results for GGTATCGGAAACAATACC (((((.(....).))))) were, in that order, -34.9 kcal/mol and 31.6 °C.
For the sequence GGTATCGGAAACGACACC (((.(((....))).))), the folding enthalpy in data set [1] is -30.7 kcal/mol. Also, the Tm in data set [2] was determined as 43.4 °C.
The matching figures for GGTATGAAAATACC (((((....))))): -20.9 kcal/mol and 47.5 °C.
Turning to GGTATGCGAAAGCAAACC (((.(((....))).))), in data set [1], the folding enthalpy is -30.2 kcal/mol. Besides, in data set [2], the Tm is 53 °C.
On to GGTATGGGAAACCGTACC ((((.((....)).)))), for which the folding enthalpy in data set [1] was -38.5 kcal/mol. For the same sequence, in data set [2], the Tm is 50.5 °C.
The like results for GGTATTACGAAAGTAACC (((..(((....)))))) were, in that order, -13.4 kcal/mol and 27.5 °C.
As to GGTATTCCGAAAGGAACC (((..(((....)))))), the folding enthalpy in data set [1] is -12.8 kcal/mol. Further, in data set [2], the Tm came out at 29.4 °C.
On to GGTATTGGAAACAATGCC ((.((((....)))).)), for which the folding enthalpy in data set [1] is -37.1 kcal/mol. For the same sequence, in data set [2], the Tm was found to be 47.7 °C.
The like results for GGTATTGGAAACAGTACC ((((.((....)).)))) were, in that order, -32.2 kcal/mol and 39.6 °C.
The matching figures for GGTCAACCGAAAGGTACC (((..(((....)))))): -15.9 kcal/mol and 35.1 °C.
As for GGTCAACGAAAGTTACC (((.(((....)))))), in data set [1], the folding enthalpy was -20.6 kcal/mol. Moreover, the Tm in data set [2] was 38.2 °C.
The matching figures for GGTCACCCGAAAGGGACC (((..(((....)))))): -17.7 kcal/mol and 48.6 °C.
Regarding GGTCACGAAAGTGCGACC ((((((....)))..))), in data set [1], the folding enthalpy is -17.7 kcal/mol. Further, the Tm in data set [2] turned out to be 40.8 °C.
The matching figures for GGTCACGAAAGTGTTACC ((((((....)))..))): -17.1 kcal/mol and 38.2 °C.
The matching figures for GGTCACGGAAACGTAACC (((.(((....))).))): -31.5 kcal/mol and 42.1 °C.
Consider GGTCAGAAATGACC (((((....))))), for which the folding enthalpy in data set [1] is -28.2 kcal/mol. Moreover, the Tm in data set [2] worked out at 53.6 °C.
The like results for GGTCAGCGAAAGCTCACC (((.(((....))).))) were, in that order, -18.9 kcal/mol and 41.7 °C.
The matching figures for GGTCAGGCGAAAGCCACC (((..(((....)))))): -11.2 kcal/mol and 35.6 °C.
For the sequence GGTCAGGGAAACCTGATC (.(((((....))))).), in data set [1], the folding enthalpy was -27.2 kcal/mol. The Tm in data set [2] came out at 48.5 °C.
The like results for GGTCAGGGAAACTTGACC (((((.(....).))))) were, in that order, -37.9 kcal/mol and 49.5 °C.
GGTCATGGAAACATAACC (((.(((....))).))): the folding enthalpy in data set [1] was -18.5 kcal/mol. Further, the Tm in data set [2] came out at 31.6 °C.
The like results for GGTCATGGAAACATGATC (.(((((....))))).) were, in that order, -31.5 kcal/mol and 47 °C.
On to GGTCCAGCGAAAGCTACC (((..(((....)))))), for which the folding enthalpy in data set [1] is -10.7 kcal/mol. Further, the Tm in data set [2] amounted to 30.1 °C.
The like results for GGTCCAGGAAACCAGACC ((((..(....)..)))) were, in that order, -23.1 kcal/mol and 34.5 °C.
With GGTCCAGGAAACTGGATC (.(((((....))))).), the folding enthalpy in data set [1] was -32.1 kcal/mol. In addition, the Tm in data set [2] was found to be 49.7 °C.
The like results for GGTCCAGGAAACTGGGTC (..((((....))))..) were, in that order, -15.3 kcal/mol and 39.5 °C.
The like results for GGTCCCACGAAAGTGACC (((..(((....)))))) were, in that order, -15.8 kcal/mol and 36.8 °C.
